The IC50 is the concentration that inhibits the measured activity by half. For orientation: EC50 means the concentration that produces a half-maximal response.

Experimental findings from ChEMBL document CHEMBL3124772, “Design, synthesis, and evaluation of conformationally restricted acetanilides as potent and selective β3 adrenergic receptor agonists for the treatment of overactive bladder” (J Med Chem, 2014) are described below.

Bounds are passed on as bounds.

In assay [1] the target is Beta-2 adrenergic receptor (Homo sapiens, UniProt P07550). In words: Displacement of [125I]-cyanopindolol from recombinant human beta-2 adrenergic receptor expressed in CHO cell membranes after 1 hr by scintillation counting analysis. (In a radioligand displacement assay an active substance lowers the binding of a labelled ligand.)
Chain of Beta-2 adrenergic receptor (P07550 whole entry): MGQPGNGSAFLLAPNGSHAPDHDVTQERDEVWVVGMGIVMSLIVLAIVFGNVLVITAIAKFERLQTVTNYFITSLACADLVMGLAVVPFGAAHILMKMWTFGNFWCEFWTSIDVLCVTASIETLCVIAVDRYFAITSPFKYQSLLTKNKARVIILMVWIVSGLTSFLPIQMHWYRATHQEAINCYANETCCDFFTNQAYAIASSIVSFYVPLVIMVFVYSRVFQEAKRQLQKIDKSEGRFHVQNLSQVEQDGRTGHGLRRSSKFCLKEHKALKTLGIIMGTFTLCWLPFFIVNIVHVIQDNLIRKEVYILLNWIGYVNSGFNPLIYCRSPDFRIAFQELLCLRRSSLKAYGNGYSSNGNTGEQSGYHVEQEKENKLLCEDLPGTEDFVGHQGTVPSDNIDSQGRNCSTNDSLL
The target of assay [2] is Beta-1 adrenergic receptor (Homo sapiens, UniProt P08588). In words: Displacement of [125I]-cyanopindolol from recombinant human beta-1 adrenergic receptor expressed in CHO cell membranes after 1 hr by scintillation counting analysis.
Chain of Beta-1 adrenergic receptor (P08588 whole entry): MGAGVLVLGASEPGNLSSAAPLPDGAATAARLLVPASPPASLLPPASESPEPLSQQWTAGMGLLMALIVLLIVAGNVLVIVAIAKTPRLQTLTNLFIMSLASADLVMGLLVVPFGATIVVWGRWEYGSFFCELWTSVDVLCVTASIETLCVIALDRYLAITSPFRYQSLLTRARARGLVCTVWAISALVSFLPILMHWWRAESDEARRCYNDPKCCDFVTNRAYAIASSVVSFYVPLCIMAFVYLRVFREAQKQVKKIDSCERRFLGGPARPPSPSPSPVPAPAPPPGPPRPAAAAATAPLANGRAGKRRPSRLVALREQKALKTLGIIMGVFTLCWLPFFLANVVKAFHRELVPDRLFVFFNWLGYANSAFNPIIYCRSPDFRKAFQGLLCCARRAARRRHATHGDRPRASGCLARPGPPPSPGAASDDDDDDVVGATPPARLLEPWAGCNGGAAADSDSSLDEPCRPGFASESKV
Assay [3] concerns the target T1, Beta-3 adrenergic receptor (Homo sapiens, UniProt P13945). In words: Agonist activity at human beta-3 adrenergic receptor expressed in CHO cells assessed as increase in intracellular cAMP accumulation at 10^-10 to 10^-5 M after 30 mins by time-resolved fluorescence assay relative to R-(-)isoproterenol. The class given is functional, cell-based. The essentials:
(§1)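 CHO cells stably transfected with cloned β3-AR, harvested after 3 days subculture with enzyme-free dissociation, 6000 cells in HBSS with 5 mM HEPES, 0.1% BSA and 0.6 mM IBMX. Ligand at 10⁻¹⁰ to 10⁻⁵ M final, 30 min room temperature with labeled cAMP antibody; LANCE TR-FRET read after 1 h detection, cAMP from standard curve.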
Background: Changes in cAMP serve as a functional read-out for many G protein-coupled receptors.
Target sequence in this assay (P13945 whole entry, looked up): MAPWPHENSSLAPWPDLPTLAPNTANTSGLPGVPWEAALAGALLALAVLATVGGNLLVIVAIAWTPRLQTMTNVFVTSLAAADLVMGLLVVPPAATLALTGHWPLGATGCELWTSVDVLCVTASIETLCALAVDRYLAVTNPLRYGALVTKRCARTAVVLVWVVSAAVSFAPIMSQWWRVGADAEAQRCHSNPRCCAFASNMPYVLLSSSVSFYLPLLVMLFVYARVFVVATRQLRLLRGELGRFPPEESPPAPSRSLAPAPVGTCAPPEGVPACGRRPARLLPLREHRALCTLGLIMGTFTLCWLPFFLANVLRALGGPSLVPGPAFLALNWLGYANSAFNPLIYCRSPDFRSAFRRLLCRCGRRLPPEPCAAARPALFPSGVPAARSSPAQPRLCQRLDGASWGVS

Assay [4] has as its target T1, Beta-3 adrenergic receptor. In words: Agonist activity at human beta-3 adrenergic receptor expressed in CHO cells assessed as increase in intracellular cAMP accumulation after 30 mins by time-resolved fluorescence assay. The class given is functional, cell-based. The essentials:
as §1
Target sequence in this assay (P13945 whole entry): as the sequence (P13945 whole entry, looked up) above

As to `CCc1nc2c(s1)CC[C@H]2C(=O)Nc1ccc(C[C@@H]2CC[C@H]([C@H](O)c3cccnc3)N2)cc1`, the IC50 in assay [1] and in assay [2] was > 20 µM throughout. Also, the Activity in assay [3] is 49%. In assay [4], the EC50 is 13.6 nM.

For the compound `C[C@H](C(=O)Nc1ccc(C[C@@H]2CC[C@H]([C@H](O)c3ccccc3)N2)cc1)c1csc(N)n1`, the IC50 in assay [1] and in assay [2] was > 20 µM throughout. In assay [3], the Activity was found to be 85%. For the same compound, the EC50 in assay [4] is 0.67 nM.

On to `C[C@@H](C(=O)Nc1ccc(C[C@@H]2CC[C@H]([C@H](O)c3ccccc3)N2)cc1)c1csc(N)n1`, for which the IC50 in assay [1] and in assay [2] was > 20 µM throughout. Also, the Activity in assay [3] was 84%. The EC50 in assay [4] amounted to 0.18 nM.

Take `CCc1nc2c(s1)CC[C@H]2C(=O)Nc1ccc(C[C@@H]2CC[C@H]([C@H](O)c3ccccc3)N2)cc1`: the IC50 in assay [1] and in assay [2] was > 20 µM each time. In addition, the Activity in assay [3] came to 37%. Moreover, the EC50 in assay [4] is 1.95 nM.

Take `O=C(Nc1ccc(C[C@@H]2CC[C@H]([C@H](O)c3ccccc3)N2)cc1)[C@@H]1CCc2sc(-c3ccc(F)cc3)nc21`: the IC50 in assay [1] amounted to 2.51 µM; in assay [2], 4.33 µM. The Activity in assay [3] worked out at 76%. The EC50 in assay [4] worked out at 186 nM.

Turning to `O=C(Nc1ccc(C[C@@H]2CC[C@H]([C@H](O)c3cccnc3)N2)cc1)[C@@H]1CCc2sc(C3CC3)nc21`, the IC50 in assay [1] and in assay [2] was > 20 µM throughout. Besides, the Activity in assay [3] stood at 43%. Moreover, the EC50 in assay [4] turned out to be 12.4 nM.

Turning to `CCC[C@@H](C(=O)Nc1ccc(C[C@@H]2CC[C@H]([C@H](O)c3ccccc3)N2)cc1)c1csc(N)n1`, the IC50 in assay [1] and in assay [2] was > 20 µM each time. The Activity in assay [3] was 66%. Besides, the EC50 in assay [4] turned out to be 0.88 nM.

As to `Nc1nc2c(s1)CC[C@@H]2C(=O)Nc1ccc(C[C@@H]2CC[C@H]([C@H](O)c3ccccc3)N2)cc1`, the 50% inhibitory concentration (IC50) in assay [1] and in assay [2] was > 20 µM throughout. Also, the Activity in assay [3] is 91%. Moreover, the EC50 in assay [4] came out at 44.2 nM.

For `O=C(Cn1cccn1)Nc1ccc(C[C@@H]2CC[C@H]([C@H](O)c3cccnc3)N2)cc1`, the IC50 in assay [1] and in assay [2] was > 20 µM each time. Further, the Activity in assay [3] was 72%. Besides, the EC50 in assay [4] is 76.7 nM.

As to `CC(C)[C@@H](C(=O)Nc1ccc(C[C@@H]2CC[C@H]([C@H](O)c3ccccc3)N2)cc1)c1csc(N)n1`, the IC50 in assay [1] and in assay [2] was > 20 µM throughout. Besides, in assay [3], the Activity turned out to be 85%. In addition, in assay [4], the EC50 stood at 1.6 nM.

For `Nc1nc2c(s1)CC[C@H]2C(=O)Nc1ccc(C[C@@H]2CC[C@H]([C@H](O)c3cccc(Cl)c3)N2)cc1`, the IC50 in assay [1] is 8.45 µM; in assay [2], > 20 µM. The Activity in assay [3] amounted to 93%. In addition, in assay [4], the EC50 amounted to 0.15 nM.

With `O=C(Nc1ccc(C[C@@H]2CC[C@H]([C@H](O)c3cccnc3)N2)cc1)[C@@H]1CCc2sc(-c3ccc(F)cc3)nc21`, the IC50 was determined as 2.47 µM in assay [1] and 13.3 µM in assay [2]. Also, the Activity in assay [3] amounted to 15%. Moreover, in assay [4], the EC50 came to 8.78 nM.

For the compound `CC[C@@H](C(=O)Nc1ccc(C[C@@H]2CC[C@H]([C@H](O)c3ccccc3)N2)cc1)c1csc(N)n1`, the IC50 in assay [1] and in assay [2] was > 20 µM in each case. Also, the Activity in assay [3] stood at 85%. In addition, the EC50 in assay [4] stood at 0.83 nM.

As for `Nc1nc2c(s1)CCCC[C@H]2C(=O)Nc1ccc(C[C@@H]2CC[C@H]([C@H](O)c3ccccc3)N2)cc1`, the IC50 in assay [1] and in assay [2] was > 20 µM in each case. The Activity in assay [3] was found to be 70%. Also, in assay [4], the EC50 was 1.86 nM.
